In experiment [1] the target is Tyrosine-protein kinase Fyn (Homo sapiens) (UniProt P06241). The experiment can be described thus: Inhibition of FYN in human SKCO1 cells at 1 uM after 4 hrs using biotin labeled VAIKTLKPGTMSPESFLEEAQIMK probe by mass-spectrometric analysis relative to control. The class given is cell-based.
Experiment [2] has as its target T1, Serine/threonine-protein kinase D2 (Homo sapiens) (UniProt Q9BZL6).
T1 sequence (whole entry): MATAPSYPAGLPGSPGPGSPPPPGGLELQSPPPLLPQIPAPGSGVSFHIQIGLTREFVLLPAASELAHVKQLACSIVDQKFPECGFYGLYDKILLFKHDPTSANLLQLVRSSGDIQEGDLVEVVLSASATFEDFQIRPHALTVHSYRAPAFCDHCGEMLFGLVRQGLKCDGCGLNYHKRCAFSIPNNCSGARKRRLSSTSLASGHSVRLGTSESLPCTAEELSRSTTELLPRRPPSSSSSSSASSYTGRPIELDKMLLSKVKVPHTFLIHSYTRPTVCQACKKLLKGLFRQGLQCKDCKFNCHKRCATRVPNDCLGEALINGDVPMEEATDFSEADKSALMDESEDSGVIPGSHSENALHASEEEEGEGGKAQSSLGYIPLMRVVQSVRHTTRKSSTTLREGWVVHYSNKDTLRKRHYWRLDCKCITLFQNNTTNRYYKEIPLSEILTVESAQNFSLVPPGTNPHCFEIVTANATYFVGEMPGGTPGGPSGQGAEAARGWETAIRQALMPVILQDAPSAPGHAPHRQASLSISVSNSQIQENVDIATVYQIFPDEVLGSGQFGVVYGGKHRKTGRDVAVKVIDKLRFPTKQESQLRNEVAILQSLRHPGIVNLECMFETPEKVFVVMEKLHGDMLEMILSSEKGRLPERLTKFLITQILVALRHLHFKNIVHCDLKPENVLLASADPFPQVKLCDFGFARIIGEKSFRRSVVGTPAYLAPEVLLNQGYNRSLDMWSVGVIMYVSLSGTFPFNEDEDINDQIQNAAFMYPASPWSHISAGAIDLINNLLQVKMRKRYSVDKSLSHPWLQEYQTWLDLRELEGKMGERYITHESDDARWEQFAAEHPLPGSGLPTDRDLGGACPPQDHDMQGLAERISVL
The experiment in a line: Inhibition of human PRKD2 (519 to 838 residues) expressed in bacterial expression system assessed as enzyme activity at 10 uM by KINOMEScan assay relative to control. On the set-up: scale not given: the % may be the effect or the level left. In outline:
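In vitro ATP-site competition binding assay across a panel of 456 kinases, with compound tested at 1 and 10 μM.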

For experiment [3], the target named is Dual specificity mitogen-activated protein kinase kinase 2 (Homo sapiens) (UniProt P36507). The experiment can be described thus: Inhibition of full length human MEK2 (1 to 400 residues) expressed in mammalian expression system assessed as enzyme activity at 1 uM by KINOMEScan assay relative to control. Further details: scale not given: the % may be the effect or the level left. In outline:
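In vitro ATP-site competition binding assay (KinomeScan) across a panel of 456 kinases. Compound was tested at 1 and 10 μM. The read-out is the binding inhibition score relative to control.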

Experiment [4] addresses T2, Dual specificity mitogen-activated protein kinase kinase 5 (Homo sapiens) (UniProt Q13163).
T2 sequence (whole entry): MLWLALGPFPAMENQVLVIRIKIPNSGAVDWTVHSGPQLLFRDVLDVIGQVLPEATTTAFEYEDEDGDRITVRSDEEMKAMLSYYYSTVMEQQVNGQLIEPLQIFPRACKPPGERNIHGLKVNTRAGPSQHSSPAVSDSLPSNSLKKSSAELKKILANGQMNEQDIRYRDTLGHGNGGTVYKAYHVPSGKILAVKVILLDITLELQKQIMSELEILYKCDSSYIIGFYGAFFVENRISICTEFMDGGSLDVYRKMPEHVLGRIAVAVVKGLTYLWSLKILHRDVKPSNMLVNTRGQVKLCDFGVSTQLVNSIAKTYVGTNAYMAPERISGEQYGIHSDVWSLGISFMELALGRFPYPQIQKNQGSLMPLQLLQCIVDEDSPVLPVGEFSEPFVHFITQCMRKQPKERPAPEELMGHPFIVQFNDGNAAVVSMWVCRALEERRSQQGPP
The experiment can be described thus: Binding affinity to MAP2K5 in human NCI-H358 cells at 1 uM by mass spectrometry based pull down assay. The class given is cell-based.

Experiment [5] concerns the target 80S Ribosome (Homo sapiens) (UniProt P08865+P42677+P62753+P15880+P23396+P61247+P62701+P22090+P46782+P62081+P62241+P46781+P46783+P62280+P25398+P62277+P62263+P62841+P62244+P62249+P08708+P62269+P39019+P60866+P63220+P62266+P62847+P62851+P62854+P62979+P62857+P62273+P62861+P39023+P36578+P46777+Q02878+P18124+P62424+P62917+P32969+P27635+P62906+P62913+P30050+P26373+P40429+P50914+P61313+P18621+Q07020+Q02543+P84098+P46778+P35268+P62829+P62750+P83731+P61254+P61353+P46776+P46779+P47914+P62888+P62899+P62910+P49207+P42766+P18077+Q9Y3U8+P83881+P61927+P61513+P63173+P62891+P62945+P05388+P05386). The experiment can be described thus: Binding affinity to RPS24 in human NCI-H23 cells at 1 uM by mass spectrometry based pull down assay. The class given is cell-based.

Experiment [6] concerns the target Constitutive coactivator of PPAR-gamma-like protein 1 (Homo sapiens) (UniProt Q9NZB2). The experiment can be described thus: Binding affinity to FAM120A in human NCI-H358 cells at 1 uM by mass spectrometry based pull down assay. Format: cell-based.
The target of a further experiment is Plectin (Homo sapiens) (UniProt Q15149). The experiment can be described thus: Binding affinity to PLEC in human NCI-H23 cells at 1 uM by mass spectrometry based pull down assay. Format: cell-based.
Experiment [7] concerns the target Protein phosphatase 1G (Homo sapiens) (UniProt O15355). The experiment can be described thus: Binding affinity to PPM1G in human NCI-H23 cells at 1 uM by mass spectrometry based pull down assay. The class given is cell-based.

Activity calls are given as the source filed them. No cut-off for these calls is given here.

The record followed here is ChEMBL document CHEMBL4118021, “Studies of TAK1-centered polypharmacology with novel covalent TAK1 inhibitors” (Bioorg Med Chem, 2017).

Chain of Tyrosine-protein kinase Fyn (Homo sapiens) (P06241 2-537 limits assumed): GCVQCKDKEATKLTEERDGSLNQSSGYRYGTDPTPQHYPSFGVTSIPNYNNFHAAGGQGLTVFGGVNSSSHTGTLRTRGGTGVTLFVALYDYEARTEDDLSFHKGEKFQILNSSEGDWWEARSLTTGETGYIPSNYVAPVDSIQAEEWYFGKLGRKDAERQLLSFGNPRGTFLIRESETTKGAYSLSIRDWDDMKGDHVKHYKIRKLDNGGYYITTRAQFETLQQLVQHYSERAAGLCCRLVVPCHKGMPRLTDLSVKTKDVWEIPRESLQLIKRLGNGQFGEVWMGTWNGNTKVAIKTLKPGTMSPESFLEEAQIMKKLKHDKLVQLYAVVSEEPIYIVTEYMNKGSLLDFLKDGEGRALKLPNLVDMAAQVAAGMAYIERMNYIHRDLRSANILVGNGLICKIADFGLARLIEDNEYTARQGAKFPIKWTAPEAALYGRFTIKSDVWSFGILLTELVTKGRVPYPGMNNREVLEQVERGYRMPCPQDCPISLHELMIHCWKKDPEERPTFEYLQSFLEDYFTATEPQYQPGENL
Chain of Protein phosphatase 1G (Homo sapiens) (O15355 whole entry): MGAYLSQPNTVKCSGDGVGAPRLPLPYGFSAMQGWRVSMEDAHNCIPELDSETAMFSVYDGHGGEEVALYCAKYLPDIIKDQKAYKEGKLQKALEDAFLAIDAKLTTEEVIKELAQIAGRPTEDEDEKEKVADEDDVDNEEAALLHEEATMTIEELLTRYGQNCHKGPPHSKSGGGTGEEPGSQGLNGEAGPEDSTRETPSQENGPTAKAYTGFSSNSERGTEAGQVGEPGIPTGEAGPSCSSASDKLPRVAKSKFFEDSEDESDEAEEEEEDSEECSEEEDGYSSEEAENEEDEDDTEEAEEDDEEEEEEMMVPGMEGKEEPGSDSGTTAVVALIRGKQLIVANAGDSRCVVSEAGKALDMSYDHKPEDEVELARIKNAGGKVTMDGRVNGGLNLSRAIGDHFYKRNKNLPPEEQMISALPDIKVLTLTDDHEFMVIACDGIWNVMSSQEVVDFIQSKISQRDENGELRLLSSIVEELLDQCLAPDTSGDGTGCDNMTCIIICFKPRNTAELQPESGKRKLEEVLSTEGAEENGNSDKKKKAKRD
Chain of Dual specificity mitogen-activated protein kinase kinase 2 (Homo sapiens) (P36507 whole entry, the tested form may be a part): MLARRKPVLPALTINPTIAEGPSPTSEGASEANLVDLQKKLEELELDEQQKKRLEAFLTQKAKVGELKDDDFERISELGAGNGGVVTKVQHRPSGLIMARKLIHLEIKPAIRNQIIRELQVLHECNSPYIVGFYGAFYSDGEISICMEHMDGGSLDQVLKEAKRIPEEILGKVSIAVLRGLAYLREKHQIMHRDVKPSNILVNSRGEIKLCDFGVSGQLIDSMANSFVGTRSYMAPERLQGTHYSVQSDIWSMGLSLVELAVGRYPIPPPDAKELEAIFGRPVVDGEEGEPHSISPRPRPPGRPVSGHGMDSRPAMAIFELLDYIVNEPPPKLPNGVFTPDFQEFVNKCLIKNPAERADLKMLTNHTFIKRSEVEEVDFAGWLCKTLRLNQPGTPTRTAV
Chain of Constitutive coactivator of PPAR-gamma-like protein 1 (Homo sapiens) (Q9NZB2 whole entry): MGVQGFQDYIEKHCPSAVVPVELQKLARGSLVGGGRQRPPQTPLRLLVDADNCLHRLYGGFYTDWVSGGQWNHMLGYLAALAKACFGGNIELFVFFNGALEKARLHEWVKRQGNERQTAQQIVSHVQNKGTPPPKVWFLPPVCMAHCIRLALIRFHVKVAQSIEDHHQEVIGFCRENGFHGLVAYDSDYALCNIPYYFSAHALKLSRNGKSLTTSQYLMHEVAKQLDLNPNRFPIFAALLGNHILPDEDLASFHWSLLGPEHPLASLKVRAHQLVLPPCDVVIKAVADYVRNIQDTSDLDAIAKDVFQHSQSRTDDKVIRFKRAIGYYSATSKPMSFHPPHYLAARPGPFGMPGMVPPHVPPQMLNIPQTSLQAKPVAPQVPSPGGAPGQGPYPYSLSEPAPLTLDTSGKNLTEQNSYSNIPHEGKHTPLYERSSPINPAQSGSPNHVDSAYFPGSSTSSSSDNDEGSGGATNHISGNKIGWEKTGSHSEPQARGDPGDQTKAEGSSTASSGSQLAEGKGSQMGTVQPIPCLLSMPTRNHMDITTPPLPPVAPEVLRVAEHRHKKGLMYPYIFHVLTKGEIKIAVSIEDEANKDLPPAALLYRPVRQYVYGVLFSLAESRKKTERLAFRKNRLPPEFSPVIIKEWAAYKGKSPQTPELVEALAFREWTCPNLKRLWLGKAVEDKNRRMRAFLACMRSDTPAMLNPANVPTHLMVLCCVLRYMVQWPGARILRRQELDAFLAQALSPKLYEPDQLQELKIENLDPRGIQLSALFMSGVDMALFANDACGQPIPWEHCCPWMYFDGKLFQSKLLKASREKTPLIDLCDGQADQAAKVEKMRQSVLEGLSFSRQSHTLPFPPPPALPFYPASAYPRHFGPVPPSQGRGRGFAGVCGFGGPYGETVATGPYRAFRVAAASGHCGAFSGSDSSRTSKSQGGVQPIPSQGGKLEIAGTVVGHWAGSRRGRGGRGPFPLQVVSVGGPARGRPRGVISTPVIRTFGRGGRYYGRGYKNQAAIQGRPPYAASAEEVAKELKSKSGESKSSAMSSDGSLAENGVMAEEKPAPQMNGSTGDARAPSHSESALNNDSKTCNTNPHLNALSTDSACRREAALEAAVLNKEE

On to `C=CC(=O)Nc1ccccc1Nc1nc(Nc2ccc(N3CCN(C)CC3)cc2)ncc1Cl`, for which the inhibition in experiment [1] is 8.3%.

In the case of `COc1cc(O)c2c(c1)/C=C/C[C@H](O)[C@H](O)C(=O)/C=C\C[C@H](C)OC2=O`, the Activity is 2.5% in experiment [2] and 0.75% in experiment [3].

Regarding `C=CC(=O)Nc1ccccc1Nc1nc(Nc2ccc(N3CCN(CCOCCOCCOCCNC(=O)CCCC[C@@H]4SC[C@@H]5NC(=O)N[C@@H]54)CC3)cc2)ncc1Cl`, the result (in experiment [4]; in experiment [5]; in experiment [6]; at Plectin (Homo sapiens); in experiment [7]) was Active.

The inhibition is the change of the read-out against control, counted positive when it falls.
